# Laboratory results published in ChEMBL document CHEMBL3393003, “1,2,3,9b-Tetrahydro-5H-imidazo[2,1-a]isoindol-5-ones as a new class of respiratory syncytial virus (RSV) fusion inhibitors. Part 2: identification of BTA9881 as a preclinical candidate” (Bioorg Med Chem Lett, 2015).
# Assays:
# [1] = test system: Respiratory syncytial virus; assay: Potency shift index, ratio of EC50 for respiratory syncytial virus A2 infected in human Hep2 in presence of 1.5 mg/mL Alpha-1-acid glycoprotein to EC50 for respiratory syncytial virus A2 infected in human Hep2 in absence of Alpha-1-acid glycoprotein; assay type: functional
# [2] = test system: Plasma; assay: Drug metabolism in orally dosed Sprague-Dawley rat plasma assessed as formation of pyridine N-oxides level; assay type: ADME, organism-based; conditions: in vivo, po
# [3] = Drug metabolism in orally dosed Sprague-Dawley rat urine assessed as formation of pyridine N-oxides level; assay type: ADME, organism-based; conditions: in vivo, po
# [4] = test system: Plasma; assay: Drug metabolism in iv dosed Sprague-Dawley rat plasma assessed as formation of pyridine N-oxides level; assay type: ADME, organism-based; conditions: in vivo
# [5] = Drug metabolism in iv dosed Sprague-Dawley rat urine assessed as formation of pyridine N-oxides level; assay type: ADME, organism-based; conditions: in vivo
# [6] = test system: Respiratory syncytial virus; assay: Antiviral activity against respiratory syncytial virus A2 infected in human Hep2 cells assessed as reduction in virus-induced cytopathic effect after 5 days by MTT assay; assay type: functional, organism-based; conditions: A2, HEp-2, 120 h
# Procedure, shortened: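 HEp2 cells (1.0 × 10⁴/well) infected at low moi (RSV A2 at moi 0.01) and added to serial compound dilutions; incubated 5 days at 37 °C, 5% CO₂. CPE read by MTT (1 mg/ml) metabolism after 2 h incubation.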
# [7] = Cytotoxicity against human Hep2 cells assessed as reduction in cell viability after 5 days by MTT assay; assay type: cell-based, HEp-2
# Procedure, shortened: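 Uninfected HEp2 cells (1.0 × 10⁴/well) exposed to serial compound dilutions for 5 days at 37 °C, 5% CO₂. Viability read by MTT (1 mg/ml) metabolism after 2 h incubation.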
# [8] = test system: Respiratory syncytial virus; assay: Antiviral activity against respiratory syncytial virus Long infected in human Hep2 cells assessed as reduction in virus-induced cytopathic effect after 5 days by MTT assay; assay type: functional, organism-based; conditions: HEp-2, 120 h
# [9] = test system: Respiratory syncytial virus; assay: Antiviral activity against respiratory syncytial virus B1 infected in human Hep2 cells assessed as reduction in virus-induced cytopathic effect after 5 days by MTT assay; assay type: functional, organism-based; conditions: B1, HEp-2, 120 h
# [10] = Lipophilicity, log D of the compound at pH 7.4 by chromatography; assay type: physicochemical; conditions: buffer
# Procedure, shortened: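 Effective logD measured chromatographically on an LC-ABZ column, octanol-saturated mobile phase at pH 7.4.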
# [11] = Kinetic solubility in isotonic phosphate buffer at pH 6.5 by nephelometry; assay type: physicochemical; conditions: read-out: Kinetic_solubility
# Procedure, shortened: (§1)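 Compound dissolved in DMSO and added to 0.01 M HCl (pH 2) or pH 6.5 isotonic phosphate buffer, 1% final DMSO. Solubility range determined by nephelometry.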
# [12] = Elimination half life in Sprague-Dawley rat at 1.1 mg/kg, iv; assay type: ADME, organism-based; set-up: dose 1.1 mg/kg, route intravenous; conditions: in vivo, read-out: beta t1/2 (converted)
# [13] = Cmax in Sprague-Dawley rat at 20 mg/kg, po; assay type: ADME, organism-based; set-up: dose 20 mg/kg, route oral; conditions: in vivo
# Procedure, shortened: (§2)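 Male Sprague Dawley rats, n = 2, oral dose as suspension in hydroxypropylmethylcellulose, in carboxymethylcellulose, or in 0.5% HPMC/0.5% benzyl alcohol/0.4% Tween80. Cmax (µM), T1/2 and F (%) derived from plasma levels.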
# [14] = Kinetic solubility in 0.01M HCl buffer at pH 2.0 by nephelometry; assay type: physicochemical; conditions: read-out: Kinetic_solubility; procedure, shortened: as §1
# [15] = Plasma clearance in Sprague-Dawley rat at 1.1 mg/kg, iv; assay type: ADME, organism-based; set-up: dose 1.1 mg/kg, route intravenous
# [16] = Elimination half life in Sprague-Dawley rat at 20 mg/kg, po; assay type: ADME, organism-based; set-up: dose 20 mg/kg, route oral; conditions: in vivo, read-out: beta t1/2 (converted); procedure, shortened: as §2
# [17] = Apparent volume of distribution in Sprague-Dawley rat at 1.1 mg/kg, iv; assay type: ADME, organism-based; set-up: dose 1.1 mg/kg, route intravenous; conditions: in vivo, read-out: Vz
# [18] = Oral bioavailability in Sprague-Dawley rat at 20 mg/kg; assay type: ADME, organism-based; conditions: in vivo; procedure, shortened: as §2
# [19] = test system: Respiratory syncytial virus; assay: Resistance index, ratio of EC50 for drug resistant respiratory syncytial virus Long expressing F protein Q494L mutant to EC50 for wild type Respiratory syncytial virus Long
# [20] = test system: Respiratory syncytial virus; assay: Resistance index, ratio of EC50 for drug resistant respiratory syncytial virus B1 expressing F protein L141F mutant to EC50 for wild type Respiratory syncytial virus B1; assay type: functional
# [21] = test system: Respiratory syncytial virus; assay: Resistance index, ratio of EC50 for VP-14637 resistant respiratory syncytial virus Long expressing F protein D489Y mutant to EC50 for wild type Respiratory syncytial virus Long
# [22] = Oral bioavailability in Sprague-Dawley rat at 19 mg/kg; assay type: ADME, organism-based; conditions: in vivo; procedure, shortened: as §2
# [23] = Plasma clearance in Sprague-Dawley rat at 2 mg/kg, iv; assay type: ADME, organism-based; set-up: dose 2 mg/kg, route intravenous
# [24] = Cmax in Sprague-Dawley rat at 19 mg/kg, po; assay type: ADME, organism-based; set-up: dose 19 mg/kg, route oral; conditions: in vivo; procedure, shortened: as §2
# [25] = Elimination half life in Sprague-Dawley rat at 19 mg/kg, po; assay type: ADME, organism-based; set-up: dose 19 mg/kg, route oral; conditions: in vivo, read-out: beta t1/2 (converted); procedure, shortened: as §2
# [26] = Apparent volume of distribution in Sprague-Dawley rat at 2 mg/kg, iv; assay type: ADME, organism-based; set-up: dose 2 mg/kg, route intravenous; conditions: in vivo, read-out: Vz
# [27] = Elimination half life in Sprague-Dawley rat at 2 mg/kg, iv; assay type: ADME, organism-based; set-up: dose 2 mg/kg, route intravenous; conditions: in vivo, read-out: beta t1/2 (converted)
# [28] = Total clearance in Sprague-Dawley rat at 3.1 mg/kg, iv; assay type: ADME, organism-based; set-up: dose 3.1 mg/kg, route intravenous; conditions: in vivo
# Procedure, shortened: (§3)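 Male Sprague Dawley rats given one IV dose. 3.1 mg/kg: n = 1, in 40% propylene glycol, 10% ethanol and 0.4% Tween80 in water. 2.1 mg/kg: n = 2, in 20 mM citrate (pH 2.6) with 5% glucose and 10% DMSO. Total clearance, Vz and T1/2 derived from plasma levels.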
# [29] = Cmax in Sprague-Dawley rat at 18 mg/kg, po; assay type: ADME, organism-based; set-up: dose 18 mg/kg, route oral; conditions: in vivo
# Procedure, shortened: (§4)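 Male Sprague Dawley rats, n = 2, oral dose as suspension with carboxymethylcellulose. Cmax (µM), T1/2 and F (%) derived from plasma levels.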
# [30] = Oral bioavailability in Sprague-Dawley rat at 18 mg/kg; assay type: ADME, organism-based; conditions: in vivo; procedure, shortened: as §4
# [31] = Elimination half life in Sprague-Dawley rat at 3.1 mg/kg, iv; assay type: ADME, organism-based; set-up: dose 3.1 mg/kg, route intravenous; conditions: in vivo, read-out: beta t1/2 (converted); procedure, shortened: as §3
# [32] = Apparent volume of distribution in Sprague-Dawley rat at 3.1 mg/kg, iv; assay type: ADME, organism-based; set-up: dose 3.1 mg/kg, route intravenous; conditions: in vivo, read-out: Vz; procedure, shortened: as §3
# [33] = Half life in Sprague-Dawley rat at 18 mg/kg, po; assay type: ADME, organism-based; set-up: dose 18 mg/kg, route oral; conditions: in vivo; procedure, shortened: as §4
SMILES,Ratio EC50 [1],EC50 [6],CC50 at 120 h [7],EC50 [8],EC50 [9],chromatographic logD [10],solubility kinetic [11],solubility kinetic [14],further results
O=C(c1ccc(F)nc1)N1CCN2C(=O)c3ccncc3C12c1ccc(Cl)cc1 (racemic),1.8,93 nM,> 48 µM,–,–,–,–,–,Drug metabolism [2]: metabolite_detected; Drug metabolism [3]: metabolite_detected; Drug metabolism [4]: metabolite_detected; Drug metabolism [5]: metabolite_detected
O=C(c1ccco1)N1CCN2C(=O)c3ccncc3C12c1ccc(Cl)cc1 (racemic),3.6,120 nM,> 19 µM,370 nM,170 nM,2.8,> 100 µg/mL,50 µg/mL,half-life [12]: 144 min; Cmax [13]: 440 nM; clearance [15]: 79 mL/min/kg; half-life [16]: 168 min; Vd [17]: 8.7 L/kg; bioavailability [18]: 21%
O=C(c1ccsc1)N1CCN2C(=O)c3ccncc3C12c1ccc(Cl)cc1 (racemic),27,170 nM,> 18 µM,–,–,–,–,–,–
Cn1cc(C(=O)N2CCN3C(=O)c4ccncc4[C@@]32c2ccc(Cl)cc2)c(C(F)(F)F)n1,–,7.2 nM,–,6.4 nM,100 nM,3,25 µg/mL,> 100 µg/mL,–
Cc1cc(C(=O)N2CCN3C(=O)c4ccncc4C32c2ccc(Cl)cc2)c(C)o1 (racemic),14,120 nM,> 18 µM,–,–,–,–,–,–
Cn1cccc1C(=O)N1CCN2C(=O)c3ccncc3C21c1ccc(Cl)cc1 (racemic),91,20 nM,> 20 µM,–,–,–,–,–,–
O=c1n(Cc2nc3ccccc3n2CCCCO)c2cnccc2n1C1CC1,–,–,–,–,–,–,–,–,Ratio EC50 [19]: 10; Ratio EC50 [20]: >345; Ratio EC50 [21]: >20000
O=C(c1ccoc1)N1CCN2C(=O)c3ccncc3[C@]12c1ccc(Cl)cc1,–,10 nM,–,32 nM,85 nM,2.5,> 100 µg/mL,50 µg/mL,bioavailability [22]: 35%; clearance [23]: 55 mL/min/kg; Cmax [24]: 770 nM; half-life [25]: 186 min; Vd [26]: 11 L/kg; half-life [27]: 144 min
Cn1cc(C(=O)N2CCN3C(=O)c4cc[n+]([O-])cc4[C@@]32c2ccc(Cl)cc2)c(C(F)(F)F)n1,–,10 nM,> 5 µM,–,–,–,–,–,clearance [28]: 2.2 mL/min/kg; Cmax [29]: 9.3 µM; bioavailability [30]: 57%; half-life [31]: 660 min; Vd [32]: 2.1 L/kg; half-life [33]: 660 min
